Assay: Antiprion activity against mouse prion protein RML infected mouse ScN2a cells assessed as reduction in proteinase K-resistant PrPSc level incubated for 5 days followed by proteinase K digestion by Western blot method
Conditions: 120 h
Method in brief: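 RML-infected ScN2a cells were treated with 0.1, 1 and 10 μM for 5 days, with DMSO ≤0.1% final. Lysates (500 μg protein) were digested with 10 μg PK for 1 h at 37 °C, stopped with 2 mM PMSF and ultracentrifuged. Pellets were run on SDS-PAGE and immunoblotted with anti-PrP Fab W226, with ECL detection. Densitometry gave PK-resistant PrPSc over total PrP, with untreated set to 100%. Three independent experiments.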

Compound | EC50 (read-out: EC50) | EC50 (read-out: pEC50 (converted))
Cc1ccnc(Nc2nc(-c3ccncc3)cs2)c1 | 4950 nM | 5010 nM
NS(=O)(=O)c1ccc(Nc2nc(-c3ccc(O)c(O)c3)cs2)cc1 | 13500 nM | 13500 nM
COc1ccc(-c2ccc(-c3csc(Nc4cccc(C)n4)n3)cc2)cn1 | 140 nM | 141 nM
COc1ccc(-c2csc(NC(=O)c3ccc4ccccc4n3)n2)cc1OC | 8180 nM | 8130 nM
CN1CCN(c2cccc(Nc3nc(-c4ccc(-c5ccccc5)cc4)cs3)n2)CC1 | 1180 nM | 1170 nM
COc1ccc(NC(=O)c2csc(Nc3ccc(C)cn3)n2)cc1OC | 2440 nM | 2450 nM
Cc1cccc(Nc2nc(-c3ccc(-c4c(C)noc4C)cc3)cs2)n1 | 2130 nM | 2140 nM
Cc1cccc(Nc2nc(-c3ccc(-c4ccc(OC(C)C)nc4)cc3)cs2)n1 | 5860 nM | 5890 nM
COCCOc1ccc(-c2ccc(-c3csc(NC(=O)C4CC4)n3)cc2)cn1 | 118 nM | 117 nM
COc1ccc(-c2csc(Nc3ccc4ccccc4n3)n2)cc1 | 340 nM | 339 nM
COc1ccc(-c2csc(N(C)c3ccc4ccccc4n3)n2)cc1OC | 140 nM | 141 nM
Cc1ccc(Nc2nc(-c3ccccn3)cs2)nc1 | 860 nM | 851 nM
COCCOc1cc(-c2ccc(-c3csc(Nc4cccc(C)n4)n3)cc2)ccn1 | 153 nM | 155 nM
FC(F)(F)c1csc(Nc2ccc3ccccc3n2)n1 | 8660 nM | 8710 nM
CN1CCN(c2ccc(-c3ccc(-c4csc(NC(=O)C5CC5)n4)cc3)cn2)CC1 | 70 nM | 70.8 nM
c1ccc(-c2cc(-c3csc(Nc4ccccn4)n3)on2)cc1 | 600 nM | 603 nM
c1ccc(-c2cc(-c3csc(Nc4ccc(-c5cnco5)cc4)n3)on2)cc1 | 57 nM | 57.5 nM
CN1CCN(c2cc(-c3ccc(-c4csc(NC(=O)C5CC5)n4)cc3)ccn2)CC1 | 682 nM | 676 nM
CC(=O)Nc1ccc(-c2csc(Nc3ccccn3)n2)cc1 | 8500 nM | 8510 nM
Cc1ccc(Nc2nc(-c3cccc(C#N)c3)cs2)nc1 | 2290 nM | 2290 nM
Cc1cccc(Nc2nc(-c3ccncc3)cs2)n1 | 1000 nM | 1000 nM
Cc1ccnc(Nc2nc(-c3cc(-c4ccc(Cl)cc4)no3)cs2)c1 | 850 nM | 851 nM
COc1ccc(-c2csc(Nc3cnccn3)n2)cc1OC | 15600 nM | 15500 nM
Cc1cc(-c2ccc(-c3csc(Nc4cccc(C)n4)n3)cc2)ccn1 | 400 nM | 398 nM

Compound | EC50 (read-out: EC50) | EC50 (read-out: pEC50 (converted))
O=C(CN1CCCC1)Nc1ccc(Cc2ccc(NC(=O)CN3CCCC3)cc2)cc1 | 1350 nM | 1350 nM
O=C(Nc1nc(-c2ccc(-c3ccccc3)cc2)cs1)C1CC1 | 248 nM | 245 nM
COc1ccc(-c2csc(Nc3ccc(C)cn3)n2)c(OC)c1 | 3130 nM | 3160 nM
Cc1cccc(Nc2nc(-c3ccc(-c4ccccc4)cc3)cs2)n1 | 2290 nM | 1260 nM
Oc1ccc(-c2csc(Nc3ccccn3)n2)cc1O | 10000 nM | 10000 nM
Cc1cccc(Nc2nc(-c3cc4ccccc4o3)cs2)n1 | 1460 nM | 1450 nM
Cc1cccc(Nc2nc(-c3ccc(-c4cccnc4)cc3)cs2)n1 | 68 nM | 69.2 nM
COc1ccc(-c2csc(Nc3ccc4ccccc4n3)n2)cc1OC | 430 nM | 427 nM
COc1ccc(-c2csc(N(C(C)=O)c3ccc4ccccc4n3)n2)cc1OC | 81 nM | 81.3 nM
Cc1cccc(Nc2nc(-c3ccc(N4CCN(C)CC4)cc3)cs2)n1 | 840 nM | 832 nM
COCCOc1cc(-c2ccc(-c3csc(NC(=O)C4CC4)n3)cc2)ccn1 | 1320 nM | 1320 nM
COc1ccnc(Nc2nc(-c3cc(-c4ccccc4)no3)cs2)c1 | 250 nM | 251 nM
c1cc(-c2csc(Nc3ccc(-c4cnco4)cc3)n2)ccn1 | 124 nM | 123 nM
c1ccc(-c2cc(-c3csc(Nc4ccc5ccccc5n4)n3)on2)cc1 | 800 nM | 794 nM
Cc1cccc(Nc2nc(-c3ccc(-c4ccc[n+]([O-])c4)cc3)cs2)n1 | 203 nM | 204 nM
COc1ccc(-c2csc(Nc3ccc4ccccc4c3)n2)cc1OC | 390 nM | 389 nM
Cc1cccc(Nc2nc(-c3ccc(-c4ccnc(N5CCN(C)CC5)c4)cc3)cs2)n1 | 759 nM | 759 nM
Cc1cccc(Nc2nc(-c3ccc(O)cc3O)cs2)n1 | 3900 nM | 3890 nM
Cc1cccc(Nc2nc(-c3cc(-c4ccccc4)no3)cs2)n1 | 820 nM | 813 nM
COc1ccc(-c2csc(Nc3ccc(C)cn3)n2)cc1OC | 790 nM | 794 nM
COCC(=O)Nc1nc(-c2ccc(-c3ccccc3)cc2)cs1 | 1590 nM | 1580 nM
Cc1cccc(Nc2nc(-c3ccc(N4CCOCC4)cc3)cs2)n1 | 51 nM | 51.3 nM
Cc1cccc(Nc2nc(-c3ccc(-c4cc[n+]([O-])cc4)cc3)cs2)n1 | 559 nM | 562 nM
CC(=O)Nc1nc(-c2ccc(-c3ccccc3)cc2)cs1 | 119 nM | 120 nM

Compound | EC50 (read-out: EC50) | EC50 (read-out: pEC50 (converted))
Cc1ccc(Nc2nc(-c3cc(-c4ccccc4)no3)cs2)nc1 | 940 nM | 933 nM
Cc1cccc(Nc2nc(-c3ccc(O)c(O)c3)cs2)n1 | 2500 nM | 2510 nM
Cc1cccc(Nc2nc(-c3ccc(-c4ccc(N(C)C)nc4)cc3)cs2)n1 | 69 nM | 69.2 nM
Cc1cccc(Nc2nc(-c3ccc(-c4ccncc4C)cc3)cs2)n1 | 618 nM | 617 nM
c1ccc2nc(Nc3nc(-c4ccncc4)cs3)ccc2c1 | 310 nM | 309 nM
COc1ccc(-c2csc(Nc3cc(C)ccn3)n2)cc1OC | 1000 nM | 1000 nM
COCCOc1ccc(-c2ccc(-c3csc(Nc4cccc(C)n4)n3)cc2)cn1 | 137 nM | 138 nM
COc1ccc(-c2csc(Nc3cccc(C)n3)n2)cc1OC | 3010 nM | 3020 nM
Cc1cccc(Nc2nc(-c3ccc(-c4ccc(N5CCN(C)CC5)nc4)cc3)cs2)n1 | 96 nM | 95.5 nM
Cc1ccc(Nc2nc3c(s2)Cc2ccccc2-3)nc1 | 2440 nM | 2450 nM
COc1ccc(-c2csc(Nc3ncccc3C)n2)cc1OC | 7290 nM | 7240 nM
c1ccc2nc(Nc3nc(-c4cc5ccccc5o4)cs3)ccc2c1 | 920 nM | 912 nM
Cc1cccc(Nc2nc(-c3ccc(-c4ccnn4C)cc3)cs2)n1 | 89 nM | 89.1 nM
c1ccc(-c2ccc(-c3csc(Nc4ccc5ccccc5n4)n3)s2)nc1 | 2010 nM | 2000 nM
Cc1cccc(Nc2nc(-c3ccc(-c4ccnc(OC(C)C)c4)cc3)cs2)n1 | 2840 nM | 2820 nM
Cc1ccc(Nc2nc(-c3ccccc3)cs2)nc1 | 7880 nM | 7940 nM
COc1ccc(-c2csc(Nc3cccnc3)n2)cc1OC | 28000 nM | 28200 nM
COc1ccc(-c2csc(Nc3ncccn3)n2)cc1OC | 3940 nM | 3980 nM
COc1ccc(-c2csc(Nc3ccccn3)n2)cc1OC | 1220 nM | 1230 nM
COc1ccc(-c2csc(Nc3ccncc3)n2)cc1OC | 6380 nM | 6460 nM
COc1ccc(-c2csc(Nc3ccc(C)cn3)n2)cc1 | 3030 nM | 3020 nM
COc1ccc(-c2csc(Nc3ccc(C(F)(F)F)cn3)n2)cc1OC | 2530 nM | 2510 nM
CN(C)c1ccncc1-c1ccc(-c2csc(NC(=O)C3CC3)n2)cc1 | 109 nM | 110 nM
c1ccc(-c2csc(Nc3ccc4ccccc4n3)n2)cc1 | 3080 nM | 3090 nM

From ChEMBL document CHEMBL3994584, “Identification of novel fluorescent probes preventing PrPSc replication in prion diseases” (Eur J Med Chem, 2017)
